This note sets out measurements from ChEMBL document CHEMBL1149250, “Optimization of protein kinase CK2 inhibitors derived from 4,5,6,7-tetrabromobenzimidazole” (J Med Chem, 2004).

The structures appear in SMILES notation.

For one experiment, the target named is Casein kinase II (Homo sapiens, UniProt P19784+P67870+P68400). The experiment in a line: Inhibition of CK2. It counts as protein-complex assay.
Experiment [1] concerns the target Mitogen-activated protein kinase 14 (Homo sapiens) (UniProt Q16539). The experiment in a line: Inhibition of SAPK2a/p38 at 10 uM relative to control; values are per cent of control.
For experiment [2], the species on record is Homo sapiens. The experiment in a line: Inhibition of PP2A at 10 uM relative to control; values are per cent of control.
Experiment [3] concerns the target Tyrosine-protein kinase SYK (Rattus norvegicus) (UniProt Q64725). The experiment in a line: Residual activity of Syk at 10 uM relative to control.
Experiment [4] deals with Mitogen-activated protein kinase 13 (Homo sapiens) (UniProt O15264). Briefly: Residual activity of SAPK4/p38delta at 10 uM relative to control.
Experiment [5] has as its target Dual specificity mitogen-activated protein kinase kinase 1 (Homo sapiens, UniProt Q02750). The experiment in a line: Inhibition of MKK1 at 10 uM relative to control; values are per cent of control.
In experiment [6] the target is Ribosomal protein S6 kinase beta-1 (Homo sapiens) (UniProt P23443). The experiment in a line: Residual activity of S6K1 at 10 uM relative to control.
For experiment [7], the target named is cAMP-dependent protein kinase (PKA) (Homo sapiens) (UniProt P22694+P17612+P22612). The experiment in a line: Inhibition of PKA at 10 uM relative to control; values are per cent of control.
The subject of a further experiment is Jurkat. The experiment in a line: Inhibition of cell viability in Jurkat T cells after 24 hrs by MTT method. It counts as functional, cell-based. The settings on record: Homo sapiens. Put shortly:
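Human Jurkat T-leukemia cells, grown in RPMI-1640 with 10% FCS, were resuspended at 10⁶ cells/mL in medium with 1% FCS. They were exposed to increasing compound concentrations for 24 h at 37 °C. Controls received DMSO (0.5% v/v), set as 100% viability. Viability was read by MTT. Values are means ± SEM of three separate experiments; DC50 was taken as the concentration halving viability.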
For orientation: Tetrazolium assays rely on reduction of a dye to a coloured formazan, in cell work by metabolically active cells.

The target in experiment [8] is Mitogen-activated protein kinase 1 (Homo sapiens) (UniProt P28482). The experiment in a line: Inhibition of MAPK2/ERK2 at 10 uM relative to control; values are per cent of control.
Experiment [9] deals with Mitogen-activated protein kinase 8 (Homo sapiens) (UniProt P45983). Briefly: Inhibition of JNK/SAPK1c at 10 uM relative to control; values are per cent of control.
Experiment [10] has as its target AMP-activated protein kinase (AMPK) alpha-1/beta-1/gamma-1 (Homo sapiens) (UniProt P54619+Q9Y478+Q13131). The experiment in a line: Inhibition of AMPK at 10 uM relative to control; values are per cent of control.
Experiment [11] concerns the target Ribosomal protein S6 kinase alpha-5 (Homo sapiens) (UniProt O75582). Briefly: Residual activity of MSK1 at 10 uM relative to control.
Experiment [12] concerns the target Protein kinase C alpha type (Homo sapiens) (UniProt P17252). Briefly: Inhibition of PKCalpha at 10 uM relative to control; values are per cent of control.
For experiment [13], the target named is Dual specificity tyrosine-phosphorylation-regulated kinase 1A (Homo sapiens, UniProt Q13627). Briefly: Inhibition of DYRK1A at 10 uM relative to control; values are per cent of control.
Experiment [14] concerns the target Serine/threonine-protein kinase Sgk1 (Homo sapiens) (UniProt O00141). The experiment in a line: Inhibition of SGK at 10 uM relative to control; values are per cent of control.
Experiment [15] addresses MAP kinase-activated protein kinase 2 (Homo sapiens) (UniProt P49137). The experiment in a line: Inhibition of MAPKAPK2 at 10 uM relative to control; values are per cent of control.
The target of experiment [16] is 3-phosphoinositide-dependent protein kinase 1 (Homo sapiens) (UniProt O15530). The experiment in a line: Inhibition of PDK1 at 10 uM relative to control; values are per cent of control.
Experiment [17] concerns the target Serine/threonine-protein kinase Chk1 (Homo sapiens) (UniProt O14757). The experiment in a line: Inhibition of at CHK1 at 10 uM relative to control; values are per cent of control.
In experiment [18] the target is Rho-associated protein kinase 2 (Homo sapiens) (UniProt O75116). Briefly: Inhibition of ROCK2 at 10 uM relative to control; values are per cent of control.
The target in experiment [19] is Mitogen-activated protein kinase 12 (Homo sapiens) (UniProt P53778). Briefly: Residual activity of SAPK3/p38gamma relative to control.
For experiment [20], the species on record is Homo sapiens. The experiment in a line: Inhibition of phosphorylase kinase at 10 uM relative to control.
Experiment [21] addresses Glycogen synthase kinase-3 beta (Homo sapiens) (UniProt P49841). The experiment in a line: Inhibition of GSKbeta at 10 uM relative to control; values are per cent of control.
Experiment [22] has as its target Mitogen-activated protein kinase 11 (Homo sapiens) (UniProt Q15759). Briefly: Inhibition of SAPK2b/p38--beta-2 at 10 uM relative to control; values are per cent of control.
Experiment [23] concerns the target RAC-alpha serine/threonine-protein kinase (Homo sapiens) (UniProt P31749). The experiment in a line: Inhibition of PKBalpha at 10 uM relative to control; values are per cent of control.
In experiment [24] the target is Casein kinase I (Homo sapiens) (UniProt Q9HCP0+P78368+P48730+P49674+P48729). Briefly: Residual activity of CK1 at 10 uM relative to control.
The target in experiment [25] is Tyrosine-protein kinase Lyn (Homo sapiens) (UniProt P07948). The experiment in a line: Residual activity of Lyn at 10 uM relative to control.
Experiment [26] has as its target Tyrosine-protein kinase CSK (Homo sapiens) (UniProt P41240). The experiment in a line: Inhibition of CSK at 10 uM relative to control. In a few lines: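 Kinase selectivity panel: activity of each kinase measured with inhibitor at 10 μM. Residual activity is expressed as a percentage of a control run without inhibitor. Assays were linear with respect to time and enzyme concentration. Lyn, c-Fgr and Syk were purified from rat spleen. Golgi CK came from rat lactating mammary gland.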

Experiment [27] has as its target MAP kinase-activated protein kinase 5 (Homo sapiens) (UniProt Q8IW41). Briefly: Residual activity of PRAK at 10 uM relative to control.
Experiment [28] addresses Ribosomal protein S6 kinase alpha-1 (Homo sapiens, UniProt Q15418). Briefly: Residual activity of MAPKAPK1a at 10 uM relative to control.

Casein kinase II, sequence (P67870 whole entry): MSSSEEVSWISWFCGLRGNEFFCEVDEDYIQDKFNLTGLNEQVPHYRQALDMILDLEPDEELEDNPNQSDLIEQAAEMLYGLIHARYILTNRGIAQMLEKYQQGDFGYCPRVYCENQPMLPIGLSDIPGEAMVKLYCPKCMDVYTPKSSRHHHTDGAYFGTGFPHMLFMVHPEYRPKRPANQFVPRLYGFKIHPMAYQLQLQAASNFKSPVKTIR
Casein kinase II, sequence (P68400 whole entry): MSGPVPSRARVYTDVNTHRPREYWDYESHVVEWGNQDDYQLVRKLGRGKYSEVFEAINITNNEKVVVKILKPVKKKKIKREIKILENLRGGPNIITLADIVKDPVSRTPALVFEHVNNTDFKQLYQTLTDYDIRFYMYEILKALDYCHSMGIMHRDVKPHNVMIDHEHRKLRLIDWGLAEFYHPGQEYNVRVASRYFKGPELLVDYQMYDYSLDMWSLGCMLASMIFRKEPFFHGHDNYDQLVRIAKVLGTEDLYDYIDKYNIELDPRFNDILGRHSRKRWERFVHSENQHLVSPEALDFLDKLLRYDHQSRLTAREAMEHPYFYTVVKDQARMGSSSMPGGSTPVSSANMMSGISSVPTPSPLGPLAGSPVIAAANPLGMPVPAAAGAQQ
Casein kinase II, sequence (P19784 whole entry): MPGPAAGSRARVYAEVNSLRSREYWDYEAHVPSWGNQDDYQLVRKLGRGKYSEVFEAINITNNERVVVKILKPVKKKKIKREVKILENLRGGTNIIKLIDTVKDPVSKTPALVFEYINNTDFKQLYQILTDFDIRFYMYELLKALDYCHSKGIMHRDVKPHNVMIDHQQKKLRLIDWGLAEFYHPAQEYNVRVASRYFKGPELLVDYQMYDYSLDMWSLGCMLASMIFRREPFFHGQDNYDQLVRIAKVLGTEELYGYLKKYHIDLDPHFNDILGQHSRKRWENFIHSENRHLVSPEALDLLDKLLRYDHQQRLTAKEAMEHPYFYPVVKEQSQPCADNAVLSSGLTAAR
Mitogen-activated protein kinase 13 (Homo sapiens), sequence (O15264 whole entry): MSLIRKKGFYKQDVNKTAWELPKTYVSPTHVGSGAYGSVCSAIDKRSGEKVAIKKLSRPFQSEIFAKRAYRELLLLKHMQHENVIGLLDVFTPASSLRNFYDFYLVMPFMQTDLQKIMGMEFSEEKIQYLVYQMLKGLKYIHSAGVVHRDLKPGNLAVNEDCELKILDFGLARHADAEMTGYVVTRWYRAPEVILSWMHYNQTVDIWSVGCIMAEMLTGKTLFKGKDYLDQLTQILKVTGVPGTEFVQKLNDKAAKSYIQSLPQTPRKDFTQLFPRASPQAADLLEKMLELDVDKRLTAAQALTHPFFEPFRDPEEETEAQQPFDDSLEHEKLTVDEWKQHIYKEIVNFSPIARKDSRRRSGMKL
MAP kinase-activated protein kinase 2 (Homo sapiens), sequence (P49137 whole entry, looked up): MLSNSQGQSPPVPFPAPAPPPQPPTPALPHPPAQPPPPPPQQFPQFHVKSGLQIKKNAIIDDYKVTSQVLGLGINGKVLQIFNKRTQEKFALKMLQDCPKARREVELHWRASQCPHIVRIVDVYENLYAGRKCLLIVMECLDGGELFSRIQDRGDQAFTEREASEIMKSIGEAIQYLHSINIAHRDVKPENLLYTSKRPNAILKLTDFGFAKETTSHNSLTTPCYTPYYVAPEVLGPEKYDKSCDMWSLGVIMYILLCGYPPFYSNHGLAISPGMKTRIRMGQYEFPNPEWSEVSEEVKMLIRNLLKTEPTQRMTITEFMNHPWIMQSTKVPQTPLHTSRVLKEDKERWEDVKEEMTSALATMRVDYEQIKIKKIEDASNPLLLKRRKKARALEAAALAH
Ribosomal protein S6 kinase beta-1 (Homo sapiens), sequence (P23443 whole entry, looked up): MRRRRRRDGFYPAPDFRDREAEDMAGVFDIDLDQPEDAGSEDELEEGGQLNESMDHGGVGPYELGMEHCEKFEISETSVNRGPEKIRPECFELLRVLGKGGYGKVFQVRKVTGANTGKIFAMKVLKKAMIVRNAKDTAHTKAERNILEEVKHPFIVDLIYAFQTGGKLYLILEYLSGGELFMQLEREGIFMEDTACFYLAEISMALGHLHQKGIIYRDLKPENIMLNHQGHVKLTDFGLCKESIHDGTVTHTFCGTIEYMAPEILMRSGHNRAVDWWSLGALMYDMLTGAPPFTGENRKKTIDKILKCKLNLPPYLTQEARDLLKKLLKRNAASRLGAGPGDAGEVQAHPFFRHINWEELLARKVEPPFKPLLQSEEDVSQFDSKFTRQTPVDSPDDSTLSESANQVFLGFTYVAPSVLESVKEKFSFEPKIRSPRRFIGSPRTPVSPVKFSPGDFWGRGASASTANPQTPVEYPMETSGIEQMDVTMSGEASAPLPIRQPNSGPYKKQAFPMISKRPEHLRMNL
Dual specificity mitogen-activated protein kinase kinase 1, sequence (Q02750 whole entry): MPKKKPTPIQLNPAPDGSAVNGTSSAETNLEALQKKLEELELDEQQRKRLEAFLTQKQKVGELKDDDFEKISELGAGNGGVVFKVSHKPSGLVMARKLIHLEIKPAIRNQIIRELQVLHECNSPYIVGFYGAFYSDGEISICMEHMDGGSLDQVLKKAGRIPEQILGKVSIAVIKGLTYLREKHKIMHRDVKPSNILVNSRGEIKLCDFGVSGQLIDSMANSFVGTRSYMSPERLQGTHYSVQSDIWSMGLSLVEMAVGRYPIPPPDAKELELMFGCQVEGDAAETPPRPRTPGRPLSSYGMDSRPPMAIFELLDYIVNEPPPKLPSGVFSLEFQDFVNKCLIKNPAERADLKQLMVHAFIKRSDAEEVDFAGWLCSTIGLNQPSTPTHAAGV
Tyrosine-protein kinase CSK (Homo sapiens), sequence (P41240 2-450 limits assumed): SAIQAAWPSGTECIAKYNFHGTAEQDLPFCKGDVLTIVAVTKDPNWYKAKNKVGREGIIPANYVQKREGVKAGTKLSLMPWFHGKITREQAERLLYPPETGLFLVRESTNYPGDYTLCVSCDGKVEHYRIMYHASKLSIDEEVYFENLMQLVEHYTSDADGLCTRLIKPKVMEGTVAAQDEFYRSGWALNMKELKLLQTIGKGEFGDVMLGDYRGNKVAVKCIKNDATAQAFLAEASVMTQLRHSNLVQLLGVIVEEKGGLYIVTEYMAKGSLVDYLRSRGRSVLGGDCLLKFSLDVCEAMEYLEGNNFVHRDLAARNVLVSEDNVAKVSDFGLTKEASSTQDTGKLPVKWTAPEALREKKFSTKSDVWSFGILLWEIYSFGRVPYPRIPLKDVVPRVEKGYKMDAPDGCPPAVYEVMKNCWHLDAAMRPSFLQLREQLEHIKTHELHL
Mitogen-activated protein kinase 1 (Homo sapiens), sequence (P28482 whole entry): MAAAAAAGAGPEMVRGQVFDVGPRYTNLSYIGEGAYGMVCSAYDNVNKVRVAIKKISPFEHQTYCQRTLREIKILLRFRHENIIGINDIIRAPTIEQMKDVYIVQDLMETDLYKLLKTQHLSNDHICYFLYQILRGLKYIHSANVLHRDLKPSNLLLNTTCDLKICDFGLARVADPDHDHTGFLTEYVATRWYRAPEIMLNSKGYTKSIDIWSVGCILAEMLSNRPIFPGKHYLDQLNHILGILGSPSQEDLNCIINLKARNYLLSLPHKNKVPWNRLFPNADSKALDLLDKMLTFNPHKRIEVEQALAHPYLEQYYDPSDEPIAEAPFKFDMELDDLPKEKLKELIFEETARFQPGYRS
Mitogen-activated protein kinase 12 (Homo sapiens), sequence (P53778 whole entry): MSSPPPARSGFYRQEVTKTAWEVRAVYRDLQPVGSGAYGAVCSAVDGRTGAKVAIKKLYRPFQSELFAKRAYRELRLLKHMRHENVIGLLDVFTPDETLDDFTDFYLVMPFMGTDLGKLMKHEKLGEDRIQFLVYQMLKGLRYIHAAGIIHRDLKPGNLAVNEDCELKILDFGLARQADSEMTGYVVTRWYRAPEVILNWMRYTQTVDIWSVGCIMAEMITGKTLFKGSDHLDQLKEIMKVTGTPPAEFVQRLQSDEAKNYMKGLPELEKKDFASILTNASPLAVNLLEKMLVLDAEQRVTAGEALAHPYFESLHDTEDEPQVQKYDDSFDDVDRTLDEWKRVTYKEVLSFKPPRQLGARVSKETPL
Tyrosine-protein kinase Lyn (Homo sapiens), sequence (P07948 2-512 limits assumed): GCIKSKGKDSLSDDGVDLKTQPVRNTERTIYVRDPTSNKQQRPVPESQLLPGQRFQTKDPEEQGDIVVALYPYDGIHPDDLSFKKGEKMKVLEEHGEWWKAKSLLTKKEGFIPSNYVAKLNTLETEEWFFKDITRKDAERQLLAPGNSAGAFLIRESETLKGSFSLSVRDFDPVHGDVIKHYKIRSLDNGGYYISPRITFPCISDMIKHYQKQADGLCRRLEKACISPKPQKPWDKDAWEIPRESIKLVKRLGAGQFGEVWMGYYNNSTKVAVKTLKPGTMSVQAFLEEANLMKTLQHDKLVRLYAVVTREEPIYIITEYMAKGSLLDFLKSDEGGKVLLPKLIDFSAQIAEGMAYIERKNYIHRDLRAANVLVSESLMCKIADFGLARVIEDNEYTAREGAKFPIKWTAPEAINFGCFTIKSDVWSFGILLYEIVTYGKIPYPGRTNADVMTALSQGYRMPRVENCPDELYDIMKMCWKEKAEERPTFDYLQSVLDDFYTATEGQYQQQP
RAC-alpha serine/threonine-protein kinase (Homo sapiens), sequence (P31749 whole entry): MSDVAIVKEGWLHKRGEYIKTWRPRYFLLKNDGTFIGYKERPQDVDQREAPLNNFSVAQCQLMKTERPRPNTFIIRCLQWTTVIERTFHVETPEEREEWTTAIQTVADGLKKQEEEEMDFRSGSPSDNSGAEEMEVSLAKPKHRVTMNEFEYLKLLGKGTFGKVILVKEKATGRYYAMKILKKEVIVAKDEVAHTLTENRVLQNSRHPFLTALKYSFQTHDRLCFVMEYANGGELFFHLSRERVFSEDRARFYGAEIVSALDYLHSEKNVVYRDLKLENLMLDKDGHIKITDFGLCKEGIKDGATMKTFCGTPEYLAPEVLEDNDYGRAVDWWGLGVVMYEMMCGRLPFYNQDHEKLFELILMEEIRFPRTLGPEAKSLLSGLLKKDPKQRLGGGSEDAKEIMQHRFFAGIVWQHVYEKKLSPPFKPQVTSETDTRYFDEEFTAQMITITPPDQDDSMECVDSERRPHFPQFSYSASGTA

One may read the IC50 as the point on the concentration scale where inhibition reaches its midpoint. A word on the Ki: it is the dissociation constant of the complex between target and ligand, obtained from inhibition or displacement. Higher therefore signals weaker binding. With `OCC(O)CSc1nc2c(Br)c(Br)c(Br)c(Br)c2[nH]1` (centres undefined), at Casein kinase II, the IC50 came out at 150 nM and affinity was put at a Ki of 140 nM.
Consider `O=C(O)CSc1nc2c(Br)c(Br)c(Br)c(Br)c2[nH]1`, for which, at Casein kinase II, it took 250 nM to reach half-maximal inhibition (IC50) and the Ki is 180 nM.
At Casein kinase II, `CN(C)c1nc2c(Br)c(Br)c(Br)c(Br)c2n1C` displayed an IC50 of 130 nM and a Ki of 200 nM.
For `CC(O)CNc1nc2c(Br)c(Br)c(Br)c(Br)c2[nH]1` (centres undefined), on Casein kinase II, the IC50 stood at 280 nM and the affinity corresponds to a Ki of 140 nM.
Compound `CCOc1nc2c(Br)c(Br)c(Br)c(Br)c2n1C` showed an IC50 at Casein kinase II of more than 40000 nM.
Consider `Cn1c(=O)[nH]c2c(Br)c(Br)c(Br)c(Br)c21`, for which, at Casein kinase II, the midpoint of inhibition, the IC50, lay at 390 nM and the affinity corresponds to a Ki of 200 nM.
On Casein kinase II, `CSc1nc2c(Br)c(Br)c(Br)c(Br)c2n1C` came in with a half-inhibitory concentration (IC50) of 600 nM and a Ki of 360 nM.
In the case of `CC(C)Oc1nc2c(Br)c(Br)c(Br)c(Br)c2n1C`, half-maximal inhibition on Casein kinase II (IC50) required 20400 nM.
For the compound `CSc1nc2c(Br)c(Br)c(Br)c(Br)c2[nH]1`, at Casein kinase II, inhibition was half-maximal at 250 nM (IC50) and the affinity corresponds to a Ki of 70 nM.
Take `CNc1nc2c(Br)c(Br)c(Br)c(Br)c2[nH]1`: at Casein kinase II, the IC50 came to 210 nM and affinity was put at a Ki of 90 nM.
Consider `O=[N+]([O-])c1ccc(CSc2nc3c(Br)c(Br)c(Br)c(Br)c3[nH]2)cc1`, for which it took 3480 nM to reach half-maximal inhibition against Casein kinase II (IC50).
For `CN(C)CCNc1nc2c(Br)c(Br)c(Br)c(Br)c2[nH]1`, at Casein kinase II, half-maximal inhibition (IC50) was put at 250 nM and the Ki came to 160 nM.
On Casein kinase II, `OCCNc1nc2c(Br)c(Br)c(Br)c(Br)c2[nH]1` returned an IC50 of 270 nM and a Ki of 130 nM.
For `NC(=O)Cn1c(Br)nc2c(Br)c(Br)c(Br)c(Br)c21` the same measures were 1570 nM and 1900 nM.
Consider `C=CCn1c(Br)nc2c(Br)c(Br)c(Br)c(Br)c21`, for which, on Casein kinase II, half-maximal inhibition (IC50) required 880 nM and the Ki came out at 630 nM.
At Casein kinase II, `Brc1nc2c(Br)c(Br)c(Br)c(Br)c2[nH]1` gave an IC50 of 740 nM and a Ki of 230 nM.
Take `O=c1[nH]c2c(Br)c(Br)c(Br)c(Br)c2[nH]1`: at Casein kinase II, inhibition was half-maximal at 360 nM (IC50) and the affinity, expressed as Ki, was 150 nM.
On Casein kinase II, `CC(C)Nc1nc2c(Br)c(Br)c(Br)c(Br)c2n1C` yielded an IC50 of 180 nM and a Ki of 190 nM.
`CCOC(=O)CSc1nc2c(Br)c(Br)c(Br)c(Br)c2[nH]1` registered a concentration for half-maximal inhibition (IC50) against Casein kinase II of 1550 nM.
Usually inhibition stands for the drop in the measured response relative to a control, in per cent. On to `Brc1c(Br)c(Br)c2[nH]nnc2c1Br` [TETRABROMOBENZOTRIAZOLE], for which the residual activity in [1] is 107%; in the experiment listed under Homo sapiens [2] it was 117%; in experiment [3], 102%; in experiment [4] it was 99%; in [5], 94%; in experiment [6], 89%. The residual activity in experiment [7] came to 90%; in [8], 111%; in [9] it was 93%; in experiment [10] it was 96%; in experiment [11], 111%; in experiment [12] it was 102%. Besides, the residual activity amounted to 22% in [13]; 97% in experiment [14]; 108% in experiment [15]; 97% in [16]; 101% in experiment [17]; 91% in [18]. For the same compound, the residual activity in experiment [19] turned out to be 89%; in the experiment filed under Homo sapiens [20] it was 49%; in experiment [21], 64%; in experiment [22], 103%; in experiment [23], 91%; in experiment [24], 91%. Further, the residual activity in experiment [25] amounted to 99%; in experiment [27] it was 87%; in experiment [28], 90%. This compound also yielded a DC50 in the experiment with Jurkat of 17000 nM. Besides, in experiment [26], the inhibition is 101%.
As to `Nc1nc2c(Br)c(Br)c(Br)c(Br)c2[nH]1`, on Casein kinase II, the IC50 turned out to be 300 nM and the affinity corresponds to a Ki of 90 nM.
On to `CC(C)Nc1nc2c(Br)c(Br)c(Br)c(Br)c2[nH]1`, for which, at Casein kinase II, the half-inhibitory concentration (IC50) was found to be 160 nM and the affinity corresponds to a Ki of 60 nM.
On Casein kinase II, `Cn1c(Br)nc2c(Br)c(Br)c(Br)c(Br)c21` yielded an IC50 of 430 nM and a Ki of 540 nM.
